Lmaj promast – Leishmania major promastigote growth inhibition, primary screen; 9% of 200,000 active; inhibition, % at 10 µM; Leishmania major promastigotes, resazurin fluorescence viability;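 also: promastigotes grown with compound for 44 hours at 28 °C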
NLRP3 yeast inh – NALP3 inflammasome inhibitors in reconstituted yeast, primary screen, luminescence, uHTS; Yeast reconstituted NLRP3/ASC/caspase-1, beta-gal luminescence, 24 h; inhibition, % at 10 µM; 0.39% of 330,000 active; AID 2825, 2010;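 active = inhibition of 50% or more; inactive = inhibition below 50%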;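 also: plate controls were induced DMSO wells for no effect and uninduced yeast grown without galactose for full effect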
PolyA inhibitor – polyadenylation inhibitors in yeast reporter cells, primary screen, luminescence, S. cerevisiae; S. cerevisiae SKY197-pL101 polyadenylation reporter, beta-gal luminescence; efflux-impaired pdr1/pdr3 knockout yeast; score 100 = 6 SD above DMSO; activity score, % at 12 µM; 0.02% of 300,000 active;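 active = lowest replicate activity score at least 50, where 100 means six control SD above control mean; inconclusive = lowest score under 50 but half or more replicates reach 50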;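 also: yeast exposed to compound for 9 h at 30 °C; higher score means more reporter readthrough which indicates perturbed polyadenylation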
T cruzi repl – inhibitors of intracellular T. cruzi growth, primary screen, luminescence, NIH3T3 host cells. 1.4% of 300,000 active. inhibition, % (test concentration not listed). AID 1885, 2009. T. cruzi beta-gal in NIH3T3, 90 h;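 active = mean inhibition across valid replicates above about 55%, limit read from the data; inconclusive = mean below that limit but half or more replicates reach it; inactive = mean below it, under half of replicates reach it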;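 also: signal also drops with host cell toxicity which is not excluded here; 0% = plate median of DMSO wells and 100% = zero luminescence signal; higher percent means less beta-gal luminescence so fewer parasites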
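Test system: β-gal T. cruzi (Tulahuen C4) inside NIH/3T3 cells / Quantity: 5,000 cells/well / Measured by: luminescence from GalScreen with 0.05% NP40, read after 60 min / Medium: DMEM plus 2% FBS / Measure: parasite load inhibition, % / Reagent: Tulahuen C4 trypomastigotes, 5000/well / Schedule: co-culture of at least 90 h after 3 h attachment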
NALP1 yeast inh – NALP1 inflammasome inhibitors in reconstituted yeast, colorimetric, S. cerevisiae, triplicate retest; S. cerevisiae NALP1/ASC/caspase-1 growth, X-gal OD620, 72 h; inhibition, % at 10 µM; 0.61% of 280,000 active; in the data active = inhibition mostly above about 24%, no sharp cut-off; inactive = mostly below about 32%
Calb FLC – C. albicans growth inhibition with fluconazole, primary screen, CaCi-2 strain, Alamar Blue fluorescence; C. albicans CaCi-2 + fluconazole, 48 h; growth inhibition, % (no concentration beside the values); 0.57% of 300,000 active; AID 1979, 2009;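 active = growth inhibition above about 58% in most replicates, limit read from the data, passing the limit was not always enough; inconclusive = exactly half the replicates above a set limit; inactive = most replicates below a set limit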;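 also: all wells also contain fluconazole at 8 µg/ml as a sub-toxic cotreatment; 0% = median of DMSO wells and 100% = median of geldanamycin control wells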
NALP3 yeast conf – NALP3 inhibitors retested in yeast, confirmation, luminescence, single concentration. shares compounds with NLRP3 yeast inh. yeast expressing human NALP3. inhibition, % at 10 µM. 81% of 1,300 active; in the data active = inhibition above about 48%
Casp1 ASC ctr – CASP1-PYCARD signaling inhibition in yeast, confirmatory test, counterassay for NLRP3 inhibitor program, one-dose; shares compounds with NLRP3 yeast inh; yeast expressing Caspase-1-ASC, luminescence counter screen; inhibition, % at 10 µM; 66% of 1,000 active; AID 488784, 2010
NALP3 yeast rt – NALP3 inhibitors in yeast, repeat test, confirmation, luminescence, single concentration, retest; 53% of 1,000 active; AID 488794, 2010; yeast expressing human NALP3, luminescence read-out; inhibition, % at 10 µM; shares compounds with NLRP3 yeast inh
* hit, by the source's call; ? = inconclusive; / = not tested or not shown. Shown is part of a subset that was picked to be rich in hits. Rule as the data show it, unless noted: active = inhibition above about 50%; inactive = the rest.

SMILES	Lmaj promast	NLRP3 yeast inh	PolyA inhibitor	T cruzi repl	NALP1 yeast inh	Calb FLC	NALP3 yeast conf	Casp1 ASC ctr	NALP3 yeast rt
Cc1ccc(-c2csc(NC(=O)c3cccc(C)c3)c2C(=O)O)cc1	/	64.6*	?	-17.3	/	1.8	69.6*	65.8*	61.2*
O=C(NCCC1=CCCCC1)c1c(O)nc2sccn2c1=O	/	66.7*	-9.7	-5.9	/	3.5	78.7*	47.6	55.8*
O=C(NCCCCc1ccccc1)c1ccc(Br)cc1	/	58.7*	10.7	5.2	-8.0	7.1	60.8*	37.3	35.9
C#Cc1ccc([C@@H]2C=C(C(=O)N3CCOCC3)O[C@H](OCc3ccc(CO)cc3)C2)cc1	/	-4.9	-22.6	6.6	/	9.0	/	/	/
CC(C)c1ccc(-c2csc(NC(=O)c3cccs3)c2C(=O)O)cc1	0.6	71.4*	18.9	-4.8	-7.3	10.1	84.0*	76.0*	74.5*
CCOc1cc(C(=O)N[C@@H](C)C(=O)N2CCC3(CC2)NCCc2[nH]cnc23)cc(OCC)c1OCC	/	-0.2	15.3	-15.6	12.8	1.4	/	/	/
Cc1ccc(S(=O)(=O)N2CCN(C(=O)C(Cc3ccccc3)NC(=O)c3ccccc3)CC2)cc1 (stereo unspecified)	/	8.5	/	/	/	/	/	/	/
Cc1ccc2c(c1)c1c(n2C)C(=O)CCC1	-2.9	54.4*	-1.3	-4.8	7.1	-21.0	56.0*	63.2*	52.1*
O=C(NCCC1=CCCCC1)c1c(O)nc2ccccn2c1=O	/	63.4*	69.1*	-0.5	17.6	1.8	76.3*	51.6*	55.1*
Cc1ccc(N(CC(=O)NCc2ccc3c(c2)OCO3)C(=O)CCC(=O)Nc2ccccn2)cc1	/	-18.6	3.9	6.3	7.9	-2.7	/	/	/
Cn1c(SCc2nc(-c3ccc(Cl)cc3)no2)nnc1-c1ccco1	-5.5	53.3*	-11.4	13.2	-5.7	6.6	65.8*	49.5	36.5
O=C(CCSc1nc(-c2ccco2)cc(C(F)(F)F)n1)N1CCN(c2ccccn2)CC1	-2.0	13.1	2.9	12.9	29.3	-5.6	/	/	/
Cc1nnc(SCC(=O)N(C)C2CCCCC2)n1C	/	7.7	/	/	/	/	/	/	/
CCOC(=O)c1cc(C)sc1NC(=O)CSC1=NCCS1	/	20.0	-0.1	-6.6	8.5	/	/	/	/
CSc1nc2ccc(NC(=O)c3ccco3)cc2s1	-0.7	50.6*	-11.4	2.8	38.9	2.3	58.3*	55.8*	53.6*
O=CC1=C(c2ccccc2)Oc2ccccc2O1	/	68.0*	-7.8	-22.1	52.0*	3.0	63.6*	74.8*	85.0*
CCN(CCCNC(=O)COc1cc(=O)n(CC)c2ccccc12)Cc1ccccc1	-2.8	11.8	7.0	15.0	5.1	-2.5	/	/	/
O=C(C1CCCO1)N1CCN(S(=O)(=O)c2cc(F)ccc2F)CC1 (stereo unspecified)	/	-0.1	-0.8	-11.6	9.9	4.4	/	/	/
C=CCc1c(C)nc(C)nc1N/N=C/c1ccccc1O	98.8*	55.5*	-52.1	-8.5	41.9	-17.8	56.7*	37.8	54.5*
COc1ccc(N2CCN(C(=O)NC(=O)c3ccc(Cl)cc3)CC2)cc1	/	15.4	20.1	-1.5	-4.5	2.5	/	/	/
Cc1ccc(NC(=O)C2CC(=O)N/C(=N/NC(=O)c3ccc(C)cc3)S2)cc1 (stereo unspecified)	-8.8	4.7	3.1	8.4	21.3	1.1	/	/	/
Cc1cccc(NC(=O)c2cnc3sccn3c2=O)c1	0.5	56.4*	6.0	-5.5	1.1	-6.8	66.2*	52.2*	46.0
NS(=O)(=O)c1ccc(NC(=O)c2ccc(S(=O)(=O)N3CCc4ccccc43)cc2)cc1	-6.8	18.7	-8.3	15.4	13.5	-11.1	/	/	/
Cc1ccc(-c2csc(NC(=O)c3ccc(Br)cc3)c2C(=O)O)cc1	/	90.6*	-2.3	-10.9	61.3*	-2.0	95.8*	95.2*	88.0*
